Here are results for six compounds from publication PMC7657097 (Medical Mycology, 2020).

In brackets after ≈: the same amount, converted by molar mass. Where two headings read alike, the source gives them in different places.

Series [1] has as its system primary human nasal epithelial cells. The experiment in a line: Cytotoxicity test. Format: cell-based. To be noted: 5 μM peptide, 3 hours at 37°C, WST-1. Put shortly:
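Primary human nasal epithelial cells were grown to confluency in bronchial epithelial cell medium. Cells were exposed to peptide, then washed three times with PBS. Viability was measured colorimetrically with WST-1 (10% v/v in cell medium). Controls were no peptide (100% viability) and 70% ethanol (total loss of viability). Runs were in triplicate, and treated wells were compared with no-peptide wells by two-tailed paired Student t test.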
On the technique in general: Tetrazolium assays rely on reduction of a dye to a coloured formazan, in cell work by metabolically active cells.

In series [2] the test system is A. fumigatus. To be noted: EUCAST, ref [27], cited from earlier work.
The subject of series [3] is A. fumigatus. Briefly: Metabolic assay. Type of series: cell-based, Aspergillus fumigatus. To be noted: for inhibition of metabolic activity: A. fumigatus strains Af293, CEA10 and DTO342-B2, 1 μM peptide, initial experiments, results not shown. Put shortly: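 A. fumigatus grown 4 days on PDA at 37°C; conidia scraped into saline with 0.002% Tween 20 and counted by haemocytometer. Each well held 5 × 10³ conidia, glucose (final 2%), resazurin and water-diluted peptide. Controls lacked peptide or cells; edge wells held water. Absorbance at 570 nm, corrected for the no-cell control, read repeatedly. Initial strain set tested in duplicate.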

For orientation: MIC means the smallest concentration in the dilution series that meets the test's criterion for growth inhibition.

For `CCO` [EtOH, ethanol], the “cell viability, Average (%)” value in series [1] (no peptide = 100% viability, in triplo) is listed as 17.5%. The “cytotoxic effect vs no peptide” value in series [1] (two-tailed paired Student t test) was “increased cytotoxic activity”.
`CCC(C)n1ncn(-c2ccc(N3CCN(c4ccc(OCC5COC(Cn6cncn6)(c6ccc(Cl)cc6Cl)O5)cc4)CC3)cc2)c1=O` (stereo not drawn) [ITC, itraconazole]: the MIC entry is “Human patient from hematology; Resistant to ITC (>16), POS (1), Intermediate for VRC (2) mg/l” with A. fumigatus [2] (A. fumigatus DTO 326-I1) and “Human ICU patient; Resistant to ITC (>16), POS (0.25), VRC (>16) mg/l” in the series with A. fumigatus [2] (A. fumigatus DTO 327-A8).
For `C[C@@H](c1ncncc1F)[C@](O)(Cn1cncn1)c1ccc(F)cc1F` [VRC, voriconazole], the MIC in the series with A. fumigatus [2] (A. fumigatus DTO 326-I1) was 2 mg/L (≈ 5.73 µM); in the series with A. fumigatus [2] (A. fumigatus DTO 327-A8) it was “Human ICU patient; Resistant to ITC (>16), POS (0.25), VRC (>16) mg/l”.
Consider APKAMRRWVQRWIRRWRPKVLQKNNYL-NH2 [CR183], for which the “inhibition of metabolic activity” value in the series on A. fumigatus [3] is on record as “inhibited the metabolic activity strongly”.
“LLGDFFRKSKEKIGKEFKRIVQRIKDFLRNLVPRTES-NH2 [LL-37]”: the “concentration at which metabolic activity is inhibited” value with A. fumigatus [3] (azole-resistant A. fumigatus strains DTO 327-A8 and 326-I1, tested at 1 and 5 μM, 0.125×MM, 105 μM resazurin, 37°C, 27 h, two experiments) is given as “did not inhibit metabolic activity”.
Consider “RRWVQRWIRRWRKVAAARRWVQRWIRRWRPKV-NH2 [CR173]”, for which the “inhibition of metabolic activity” value with A. fumigatus [3] is reported as “inhibited the metabolic activity strongly”.
